Our source for the Ki, inhibition and IC50 values is ChEMBL document CHEMBL1135729, “Synthesis and biological evaluation of a new set of pyrazolo[1,5-c]quinazoline-2-carboxylates as novel excitatory amino acid antagonists” (J Med Chem, 2002).

Where only a bound is given, the exact number is not on record here.

One may read the Ki as a dissociation constant, usually derived from enzyme kinetics or from competition with a known ligand. Usually inhibition stands for the drop in the measured response relative to a control, in per cent. In general, IC50 refers to the concentration that gives 50% inhibition.

Experiment [1] addresses T1, Glutamate receptor ionotropic, AMPA (Rattus norvegicus, UniProt P19490+P19491+P19492+P19493). The experiment is described as follows: Displacement of [3H]AMPA from Ionotropic glutamate receptor AMPA in rat cortical membranes. The experiment is classed as cell membranes, Membrane. In general terms: Loss of bound radioactivity is the signal in a displacement assay; it reports binding, not function.

In experiment [2] the target is Glutamate receptor ionotropic, kainate (Rattus norvegicus) (UniProt P22756+Q01812+P42260+P42264+Q63273). The experiment is described as follows: Percent Inhibition of specific [3H]KA binding to Ionotropic glutamate receptor in rat cortical membranes. The experiment is classed as cell membranes. Also noted: concentration or dose not given beside the values. The following applies: Membrane; concentration not given here. The essentials:
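Membranes resuspended (0.5 mg protein/mL) in 0.05 M Tris-citrate, pH 7.4, preincubated at 37 °C for 30 min, then washed three times in ice-cold buffer. Binding run on ice for 60 min with 5 nM [3H]kainate; nonspecific binding defined with 1 mM glutamate. Separation by GF/C filtration.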

The target in experiment [3] is T2, Glutamate receptor ionotropic, NMDA 1 (Rattus norvegicus, UniProt P35439). The experiment is described as follows: Inhibition by displacing [3H]-Glycine of N-methyl-D-aspartate glutamate receptor 1 in rat cortical membranes. The experiment is classed as cell membranes, Membrane.
Experiment [4] has as its target T2, Glutamate receptor ionotropic, NMDA 1. As to the kind of experiment: Displacement of [3H]glycine from N-methyl-D-aspartate glutamate receptor 1 in rat cortical membranes. The experiment is classed as cell membranes, Membrane.
For experiment [5], the species on record is Mus musculus. The experiment is described as follows: Concentration that inhibits by 50% depolarization induced by 5M AMPA. The experiment is classed as functional. The essentials: (§1)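 Cortical wedge preparation (per Mannaioni et al.). AMPA or NMDA (5 μM) applied for 2 min every 15 min until control peaks were stable, then wedges continuously superfused with antagonist while agonist pulses continued. Afterwards, washout with antagonist-free Krebs and agonist applied every 15 min for 30-60 min to confirm recovery. dc potential between two compartments recorded via Ag/AgCl electrodes. IC50 derived against control peaks; mean ± SEM, n = 4.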

Experiment [6] concerns the target Glutamate receptor ionotropic, NMDA 1 (Rattus norvegicus) (UniProt P35439). As to the kind of experiment: (§2) Percent Inhibition by displacing [3H]glycine of N-methyl-D-aspartate glutamate receptor 1 in rat cortical membranes. Also noted: concentration or dose not given beside the values. The experiment is classed as cell membranes. The following applies: Membrane; concentration not given here.

Experiment [7] is filed under the species Mus musculus. As to the kind of experiment: Concentration that inhibits by 50% depolarization induced by 5M NMDA. The experiment is classed as functional. The essentials: as §1
For experiment [8], the target named is Glutamate receptor ionotropic, AMPA (Rattus norvegicus) (UniProt P19491+P19492+P19493+P19490). The experiment is described as follows: Percent Inhibition by displacing [3H]AMPA from Ionotropic glutamate receptor AMPA specific binding sites in rat cortical membranes. The experiment is classed as cell membranes. On the set-up: concentration or dose not given beside the values. The following applies: concentration not given here.

A further experiment has as its target Glutamate NMDA receptor. The experiment is described as follows: Inhibition of stimulated [3H](+)-MK-801 binding to N-methyl-D-aspartate glutamate receptor in rat cortical membranes incubated with 10 uM glutamate and 0.1 uM glycine.
Experiment [9] addresses T2, Glutamate receptor ionotropic, NMDA 1. The experiment is described as §2. The experiment is classed as cell membranes, Membrane.
In experiment [10] the target is Glutamate receptor ionotropic, kainate. The experiment is described as follows: Inhibition of specific binding […] by displacing [3H]KA, from specific binding sites of Ionotropic glutamate receptor ionotropic kainate in rat cortical membranes. The experiment is classed as cell membranes, Membrane. The essentials:
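Rat cortical membranes preincubated at 0.5 mg protein/mL in 0.05 M Tris-citrate pH 7.4, 37 °C for 30 min, then washed thrice in ice-cold buffer. Binding on ice for 60 min with 5 nM [3H]kainate, 0.2-0.3 mg protein per assay. Nonspecific binding defined with 1 mM glutamate. Filtration separation.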

Experiment [11] has as its target T1, Glutamate receptor ionotropic, AMPA. The experiment is described as follows: Inhibition by displacing [3H]AMPA from Ionotropic glutamate receptor AMPA specific binding sites in rat cortical membranes. The experiment is classed as cell membranes.

On to `O=C(O)C1=NN2C(=O)Nc3cc(Cl)c(Cl)cc3C2C1` (stereo not given), for which the results for the Ki in experiment [1] and in [3] were 2.65 µM and 0.19 µM, respectively. In [2], the inhibition was determined as 17%.
Take `CCOC(=O)c1cc2c3ccccc3[nH]c(=O)n2n1`: the values for the Ki in [1] and in experiment [4] were 42 µM and 33.3 µM, respectively.
In turn, `CCOC(=O)c1cc2c3ccccc3nc(O)n2n1` returned an inhibition in [2] of 12%.
Consider `CCOC(=O)c1cc2c3cc(-n4cnnc4)c(Cl)cc3nc(O)n2n1`, for which the IC50 was 1.75 µM in the experiment filed under Mus musculus [5] and above 50 µM in the experiment filed under Mus musculus [7]. Also, in experiment [1], affinity was put at a Ki of 0.87 µM. In addition, the inhibition was 38% in experiment [2] and 18% in experiment [6].
Consider `O=C(O)c1nc2c(=O)[nH]c3cc(Cl)c(-n4cnnc4)cc3n2n1` [TQX-173], for which, in experiment [3], the Ki was determined as 33.5 µM.
Consider `COC(=O)C1=NN2C(=O)Nc3cc(Cl)c(Cl)cc3C2C1` (stereo not given), for which the figures for the Ki in experiment [1] and in experiment [4] were 8.5 µM and 4 µM, respectively. Besides, in experiment [2], the inhibition was 9%.
`COC(=O)C1=NN2C(=O)Nc3ccccc3C2C1` (stereo not given): the inhibition came to 29% in experiment [8], 0% in [2] and 40% in experiment [6].
In the same order, the values of `CCOC(=O)c1cc2c3cc([N+](=O)[O-])ccc3nc(O)n2n1` are 27%, 4% and 15%.
`O=C(O)c1cc2c3cc([N+](=O)[O-])ccc3nc(O)n2n1` registered an inhibition constant (Ki) in experiment [1] of 26 µM. Besides, the inhibition in [2] is 24%; in experiment [6], 35%.
Turning to `CCOC(=O)c1cc2c3cc(N)ccc3nc(O)n2n1`, the inhibition is 27% in experiment [8], 30% in experiment [2] and 30% in experiment [6].
Molecule `O=C(O)c1cc2c3ccccc3nc(O)n2n1` registered a half-maximal inhibitory concentration (IC50) on Glutamate NMDA receptor of 10.4 µM. The results for the Ki in [1] and in experiment [4] were 12.4 µM and 1.41 µM, respectively. Further, in experiment [2], the inhibition is 26%.
As for `O=C(O)c1cc2c3cc([N+](=O)[O-])c(Cl)cc3[nH]c(=O)n2n1`, the Ki is 0.74 µM in [1] and 1.1 µM in experiment [9]. In [10], this molecule showed an IC50 of 23 µM.
For `CCOC(=O)c1cc2n(n1)C(C(=O)O)Nc1cc(Cl)ccc1-2` (stereo not given), the figures for the inhibition in [8], in [2] and in experiment [6] were 6%, 1% and 5%, respectively.
As to `O=Cc1ccn(-c2cc3c(cc2Cl)nc(O)n2nc(C(=O)O)cc32)c1`, the IC50 in the experiment listed under Mus musculus [5] stood at 0.5 µM; in experiment [10], 5.5 µM; in the experiment listed under Mus musculus [7], 25 µM. The inhibition constant (Ki) in experiment [11] turned out to be 0.27 µM; in experiment [3], 8.2 µM.
Turning to `CCOC(=O)c1cc2c3cc(-n4ccc(C=O)c4)c(Cl)cc3nc(O)n2n1`, the IC50 was 1 µM in the experiment listed under Mus musculus [5] and above 50 µM in the experiment filed under Mus musculus [7]. The same molecule came in with an inhibition in experiment [2] of 29%. The Ki in experiment [11] is 1.4 µM; in experiment [3] it was 57 µM.
On to `O=C(O)C1=NN2C(=O)Nc3ccccc3C2C1` (stereo not given), for which the Ki came out at 96 µM in experiment [1] and 2 µM in [4]. In addition, in [10], the IC50 stood at 19.5 µM.
Consider `CCOC(=O)c1cc2c3ccc(Cl)cc3nc(O)n2n1`, for which, in experiment [2], the inhibition stood at 15%.
Regarding `COC(=O)c1cc2c3cc(Cl)c(Cl)cc3nc(O)n2n1`, the inhibition is 42% in [8] and 10% in experiment [2]. In [4], this molecule returned a Ki of 1.3 µM.
Consider `O=C(O)c1cc2n(n1)C(C(=O)O)Nc1cc(Cl)ccc1-2` (stereo not given), for which the values for the inhibition in experiment [8], in experiment [2] and in experiment [6] were 7%, 13% and 25%, respectively.
Take `O=C(O)c1cc2c3ccc(Cl)cc3nc(O)n2n1`: the Ki in experiment [1] was 2.3 µM; in experiment [4], 0.48 µM. For the same molecule, the IC50 in experiment [10] was 60 µM.
Consider `O=C(O)c1cc2n(n1)C(C(=O)O)Nc1ccccc1-2` (stereo not given), for which the inhibition in [8] is 0%; in experiment [2], 11%; in experiment [6], 35%.
`O=C(O)C1=NN2C(=O)Nc3cc(Cl)ccc3C2C1` (stereo not given): the Ki worked out at 7.2 µM in experiment [1] and 0.24 µM in experiment [4]. Also, the inhibition in experiment [2] is 20%.
In [2], `CCOC(=O)c1cc2c3cc([N+](=O)[O-])c(Cl)cc3nc(O)n2n1` yielded an inhibition of 23%.
In the case of `CCOC(=O)c1cc2n(n1)C(C(=O)O)Nc1ccccc1-2` (stereo not given), the inhibition in [8] came out at 12%; in [2] it was 0%; in experiment [6], 15%.
Consider `COC(=O)C1=NN2C(=O)Nc3cc(Cl)ccc3C2C1` (stereo not given), for which the Ki in experiment [1] amounted to 17.3 µM; in [4], 10.6 µM. This molecule had an inhibition in experiment [2] of 3%.
With `O=C(O)c1cc2c3cc(-n4cnnc4)c(Cl)cc3[nH]c(=O)n2n1`, in experiment [1], the inhibition constant (Ki) stood at 0.14 µM. The same molecule displayed an IC50 in the experiment listed under Mus musculus [7] of 20 µM.
`CCOC(=O)c1cc2c3cc(N)c(Cl)cc3nc(O)n2n1`: the results for the inhibition in experiment [8], in [2] and in experiment [6] were 33%, 11% and 40%, respectively.
As for `O=C(O)c1cc2c3cc(Cl)c(Cl)cc3[nH]c(=O)n2n1`, the Ki in experiment [1] amounted to 2.4 µM; in [4] it was 0.16 µM. The IC50 in experiment [10] was found to be 41 µM.
For the molecule `CCOC(=O)c1cc2c3cc([N+](=O)[O-])c(Cl)cc3[nH]c(=O)n2n1`, the Ki in experiment [1] worked out at 8.2 µM; in experiment [4] it was 10.6 µM.
On the same counts, the results for `CCOC(=O)c1cc2c3ccc(Cl)cc3[nH]c(=O)n2n1` are 72 µM and 26.5 µM.
